Experimental data reported in ChEMBL document CHEMBL1208664, “Structure-activity relationship studies of acridones as potential antipsoriatic agents. 1. Synthesis and antiproliferative activity of simple N-unsubstituted 10H-acridin-9-ones against human keratinocyte growth” (Eur J Med Chem, 2010).

Tests used:
[1] = test system: HaCaT; experiment: Antiproliferative activity against human HaCaT cells after 48 hrs by phase contrast microscopy; format: functional, cell-based
Method in brief: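 HaCaT keratinocytes were treated for 48 h, then dispersed cells were counted under phase-contrast microscopy. Inhibition = (1 − test/control) × 100, with test mean N=3 against control N=6–8. Significance was by Student's t-test.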

[2] = test system: Radical scavenging activity; experiment: Antioxidant activity assessed as DPPH free radical scavenging activity after 30 mins; format: functional; details: in the assay text read “after 20 mins” for “after 30 mins”
Method in brief: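 Test compound in EtOH was mixed with an equal volume of DPPH in EtOH. The mix was shaken 30 s, held in the dark at RT for 20 min, shaken again 30 s, and the drop in absorbance at 520 nm was read. Scavenging % = (1 − test/control absorbance) × 100, with test N=3 and control N=8. EC50 came from nonlinear regression. NDGA and α-tocopherol were positive controls.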

[3] = test system: HaCaT; experiment: Antiproliferative activity against human HaCaT cells assessed as LDH release at 2 uM after 4 hrs by UV method

| Compound | EC50 [2] [µM] | IC50 [2] [µM] | IC50 [1] [µM] | Activity [3] [mU/ml] |
| --- | --- | --- | --- | --- |
| O=c1c2ccccc2[nH]c2cc(O)ccc12 |  |  | > 50 |  |
| COc1ccc(C(N)=O)c2[nH]c3ccccc3c(=O)c12 | > 60 |  | 8.8 | 66.5 |
| O=C(O)c1ccc(O)c2c(=O)c3ccccc3[nH]c12 | > 60 |  | 49.2 |  |
| O=c1c2ccccc2[nH]c2cc(OCc3ccccc3)cc(O)c12 |  |  | 47.8 |  |
| O=c1c2ccccc2[nH]c2cc(OCCc3ccccc3)cc(O)c12 |  |  | 21 |  |
| CC(=O)c1ccc2[nH]c3ccccc3c(=O)c2c1O | > 60 |  | 17.1 |  |
| CC(=O)Oc1cccc2[nH]c3ccccc3c(=O)c12 |  |  | 21.5 |  |
| COc1cccc2[nH]c3cccc(OC)c3c(=O)c12 |  |  | > 50 |  |
| COc1ccc2c(=O)c3ccccc3[nH]c2c1 |  |  | > 50 |  |
| COc1ccc2c(=O)c3c(OC)cccc3[nH]c2c1 |  |  | > 50 |  |
| COc1ccc2[nH]c3cccc(OC)c3c(=O)c2c1 |  |  | > 50 |  |
| O=c1c2c(O)cccc2[nH]c2cc(O)cc(O)c12 | > 60 |  | 2 | 69.3 |
| COc1cc(OC)c2c(=O)c3c(OC)cccc3[nH]c2c1 |  |  | 45.3 |  |
| COc1cccc2[nH]c3cc(O)cc(O)c3c(=O)c12 |  |  | 28.3 |  |
| Cc1cc(O)c2c(=O)c3ccccc3[nH]c2c1 |  |  | > 50 |  |
| Cc1cc(O)cc2[nH]c3ccccc3c(=O)c12 |  |  | 27.3 |  |
| Cc1ccc2c(=O)c3c(O)cc(O)cc3[nH]c2c1 |  |  | > 50 |  |
| O=c1c2ccccc2[nH]c2c([N+](=O)[O-])ccc(O)c12 | > 60 |  | 47.3 |  |
| N#Cc1ccc(O)c2c(=O)c3ccccc3[nH]c12 | > 60 |  | 27.9 |  |
| Cc1cccc2c(O)c3c(O)cc(O)cc3nc12 |  |  | > 50 |  |
| COc1cc(O)c2c(O)c3cccc(OC)c3nc2c1 |  |  | 34.3 |  |
| O=c1c2ccccc2[nH]c2ccc(O)cc12 | 2.7 |  | > 50 |  |
| COc1cc(O)c2c(=O)c3ccccc3[nH]c2c1 |  |  | 46.3 |  |
| COc1cc(OC)c2c(=O)c3ccccc3[nH]c2c1 |  |  | > 50 |  |
| O=c1c2ccccc2[nH]c2cc(O)cc(O)c12 | > 60 |  | 19.8 |  |
| COc1ccc2[nH]c3ccccc3c(=O)c2c1 |  |  | > 50 |  |
| COc1cccc2c(O)c3c(O)cc(O)cc3nc12 |  |  | 21.3 |  |

More lines, main results first:

| EC50 [2] [µM] | IC50 [2] [µM] | Compound | IC50 [1] [µM] | Activity [3] [mU/ml] |
| --- | --- | --- | --- | --- |
| > 60 |  | COC(=O)c1ccc(O)c2c(=O)c3ccccc3[nH]c12 | 5.2 | 58.8 |
| > 60 |  | COC(=O)c1ccc(OC)c2c(=O)c3ccccc3[nH]c12 | 10.8 | 63.7 |
| > 60 |  | COc1ccc(C(=O)O)c2[nH]c3ccccc3c(=O)c12 | > 50 |  |
| > 60 |  | O=C(c1ccccc1)c1ccc2[nH]c3ccccc3c(=O)c2c1O | 1.6 | 88.9 |
| > 60 |  | O=C(Oc1cccc2[nH]c3ccccc3c(=O)c12)c1ccccc1 | 12.4 |  |
| > 60 |  | O=c1c2c(O)cccc2[nH]c2cccc(O)c12 | 39.5 |  |
| 6.8 |  | O=c1c2ccccc2[nH]c2c(O)cccc12 | > 50 |  |
| > 60 |  | COc1cccc2c(=O)c3ccccc3[nH]c12 | > 50 |  |
| 8.8 |  | O=c1c2ccccc2[nH]c2c(O)ccc(O)c12 | 10 | 61.2 |
| > 60 |  | COc1ccc(OC)c2c(=O)c3ccccc3[nH]c12 | > 50 |  |
| > 60 |  | COc1ccc(O)c2c(=O)c3ccccc3[nH]c12 | 17.5 |  |
| > 60 |  | O=c1c2ccc(O)cc2[nH]c2cccc(O)c12 | 4.5 | 77.7 |
| 3.9 |  | O=c1c2cc(O)ccc2[nH]c2cccc(O)c12 | 48.8 |  |
| 15 |  | O=c1c2cccc(O)c2[nH]c2cc(O)cc(O)c12 | 8.4 | 69.9 |
| > 60 |  | COc1ccc(O)c2c(=O)c3c(O)cccc3[nH]c12 | > 50 |  |
| > 60 |  | COc1ccc(OC)c2c(=O)c3c(OC)cccc3[nH]c12 | > 50 |  |

| EC50 [2] [µM] | IC50 [2] [µM] | Compound | IC50 [1] [µM] | Activity [3] [mU/ml] |
| --- | --- | --- | --- | --- |
| > 60 |  | Cc1ccc(O)c2c(=O)c3ccccc3[nH]c12 | 25.7 |  |
| > 60 |  | COc1ccc(C)c2[nH]c3ccccc3c(=O)c12 | 46.7 |  |
| > 60 |  | O=c1c2ccccc2[nH]c2c(Cl)ccc(O)c12 | 26.3 |  |
| > 60 |  | COc1ccc(Cl)c2[nH]c3ccccc3c(=O)c12 | 43.8 |  |
| > 60 |  | COc1ccc([N+](=O)[O-])c2[nH]c3ccccc3c(=O)c12 | > 50 |  |
| 7.6 |  | Nc1ccc(O)c2c(=O)c3ccccc3[nH]c12 | > 50 |  |
| 7.7 |  | COc1ccc(N)c2[nH]c3ccccc3c(=O)c12 | > 50 |  |
| > 60 |  | COc1ccc(C#N)c2[nH]c3ccccc3c(=O)c12 | > 50 |  |
| > 60 |  | NC(=O)c1ccc(O)c2c(=O)c3ccccc3[nH]c12 | 4.7 | 68.1 |
| > 60 |  | COc1cccc2[nH]c3ccccc3c(=O)c12 | > 50 |  |
| > 60 |  | O=c1c2ccccc2[nH]c2cccc(O)c12 | > 50 |  |
| > 60 |  | Cc1cccc2nc3cc(O)cc(O)c3c(O)c12 | 0.8 | 71.5 |
|  | 8.2 | Cc1c(C)c2c(c(C)c1O)CC[C@@](C)(CCC[C@H](C)CCC[C@H](C)CCCC(C)C)O2 [ALPHA-TOCOPHEROL] |  |  |
| 16.7 |  | O=C1c2c(O)cccc2Cc2cccc(O)c21 [ANTHRALIN] |  | 122.8 |
|  | 4.2 | CC(Cc1ccc(O)c(O)c1)C(C)Cc1ccc(O)c(O)c1 (stereo not given) [NORDIHYDROGUAIARETIC ACID] |  |  |
